Measured values from paper PMC9998351 (Steroids, 2023).
Values joined by “and” are separate entries in the source; they are usually repeats but may differ in a detail not shown here. Equal values may be shown once.

Columns and labels:
[1] = Oral pharmacokinetics and bioavailability in rats; format: in vivo; conditions: for Vd/F: Vz/F; for AUC(0-t): AUClast
Method in brief: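 Sprague Dawley rats (8–12 wk, 3/sex/group, catheterised jugular vein) got one oral gavage dose of 10 or 50 mg/kg. Dose was a solution in cremophor:ethanol:saline (1:1:8), pH 4.0, at 10 ml/kg. EDTA plasma was collected at 5, 15, 30 min, 1, 2, 4, 6 and 24 h, precipitated with acetonitrile, and quantified by LC-MS/MS against abiraterone internal standard. Noncompartmental parameters; bioavailability from oral AUClast versus IV.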

[2] = tested on: male Nude mice; assay: Chronic dosing toxicity in male nude mice; format: in vivo; conditions: male nude mice
[3] = Chronic dosing toxicity in male nude mice; format: in vivo; conditions: male, Nude, mouse, in vivo, ip
[4] = tested on: CRPC CWR22Rv1 xenograft tumors; conditions: ref [26], cited from earlier work
[5] = Intravenous pharmacokinetics in rats; format: in vivo; conditions: for Cmax/D / Tmax / AUCinf / AUClast / C0 / CL / Cmax / T1/2 / Vss / Vz / AUC(0-inf) / AUC(0-t) / clearance / half-life / Vd: 1 mg/kg IV; for AUC(0-inf): AUCinf; for AUC(0-t): AUClast; for clearance: CL
Method in brief: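 Single 1 mg/kg IV dose to jugular-vein-catheterised Sprague Dawley rats (8–12 wk, 3/sex), given in cremophor:ethanol:saline (1:1:8), pH 4.0 (acetic acid), at 10 ml/kg. EDTA blood was taken at 5, 15, 30 min, 1, 2, 4, 6 and 24 h for plasma. Plasma was prepared by acetonitrile precipitation and aqueous dilution, then run on LC-MS/MS (positive ESI, MRM 439.2>371.2, abiraterone internal standard). Noncompartmental PK.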

[6] = male, Sprague Dawley, rat, plasma, po, 50 mg/kg, male rats, 50 mg/kg PO, GeoMean
[7] = male, Sprague Dawley, rat, plasma, po, 50 mg/kg, male rats, 50 mg/kg PO, individual rat
[8] = female rats, individual rat, 1 mg/kg
[9] = female, Sprague Dawley, rat, plasma, iv, 1 mg/kg, female rats, GeoMean
[10] = female, Sprague Dawley, rat, plasma, iv, 1 mg/kg, female rats, individual rat
[11] = male rats, individual rat, 1 mg/kg
[12] = male, Sprague Dawley, rat, plasma, iv, 1 mg/kg, male rats, GeoMean (third rat excluded)

## C[C@]12CC[C@H](n3ccnc3)CC1=CC[C@@H]1[C@@H]2CC[C@]2(C)C(n3cnc4ccccc43)=CC[C@@H]12 [Compound 2, 3β-(1H-imidazole-1-yl)-17-(1H-benzimidazole-1-yl)-androsta-5,16-diene]
[1]; male, Sprague Dawley, rat, plasma, po, 10 mg/kg, male rats, 10 mg/kg PO, individual rat
  Vd/F: 12.4 L/kg
[1]; [6]
  AUC(0-t): 56200 ng·h/mL
  Cmax: 2730 ng/mL
  Vd/F: 14.6 L/kg
[1]; [7]
  AUC(0-t): 39700 ng·h/mL
  Cmax: 1870 ng/mL
  Vd/F: 14.4 L/kg
[1]; male, Sprague Dawley, rat, plasma, po, 50 mg/kg, CL/F, male rats, 50 mg/kg PO, GeoMean
  CL/F: 1.71 mL/min/kg
[1]; male, Sprague Dawley, rat, plasma, po, 50 mg/kg, Tmax, male rats, 50 mg/kg PO, GeoMean
  Tmax: 9.52 h
[1]; rats, PO dosing, text (and beyond)
  Extrapolated percentage of AUC0-inf: 17–82%
[2]; 0.5 MTD group, five days a week for two weeks, day 7
  Mortality: Two mice died
[2]; chronic dosing 0.2 MTD and MTD groups, 14 days
  Condition of other groups: looked healthy
[3]
  MTD at 14 days: 25 to 50 mg/kg
[4]; CWR22Rv1 xenograft study
  Host toxicity: no apparent host toxicity
[4]; CWR22Rv1 xenograft, 2 at 7.53-fold lower equimolar dose than Gal, p < 0.01
  Suppression of tumor growth: 84%
[4]; CWR22Rv1 xenograft
  Efficacy compared with enzalutamide: more efficacious than enzalutamide
[5]; female rats, GeoMean
  Cmax/D: 311 ng/mL/mg/kg
[5]; female rats, individual rat
  Tmax: 0.0833 h
[5]; [8]
  AUCinf: 199 µg·min/mL and 171 µg·min/mL
  AUClast: 140 µg·min/mL and 126 µg·min/mL
  C0: 342 ng/mL and 418 ng/mL
  CL: 5.03 mL/min/kg and 5.85 mL/min/kg
  Cmax: 291 ng/mL and 350 ng/mL
  Cmax/D: 296 ng/mL/mg/kg and 291 ng/mL/mg/kg and 350 ng/mL/mg/kg
  T1/2: 15.0 h and 13.8 h
  Tmax: 0.25 h and 0.0833 h
  Vss: 5.99 L/kg and 6.31 L/kg
  Vz: 6.51 L/kg and 6.98 L/kg
[5]; [9]
  AUC(0-inf): 3380 ng·h/mL
  AUC(0-t): 2400 ng·h/mL
  clearance: 4.92 mL/min/kg
[5]; [10]
  AUC(0-inf): 4130 ng·h/mL
  AUC(0-t): 2800 ng·h/mL
  clearance: 4.04 mL/min/kg
[5]; female, Sprague Dawley, rat, plasma, iv, 1 mg/kg, C0, female rats, GeoMean
  C0: 333 ng/mL
[5]; female, Sprague Dawley, rat, plasma, iv, 1 mg/kg, C0, female rats, individual rat
  C0: 259 ng/mL
[5]; female, Sprague Dawley, rat, plasma, iv, 1 mg/kg, Cmax, female rats, GeoMean
  Cmax: 311 ng/mL
[5]; female, Sprague Dawley, rat, plasma, iv, 1 mg/kg, Cmax, female rats, individual rat
  Cmax: 296 ng/mL
[5]; female, Sprague Dawley, rat, plasma, iv, 1 mg/kg, T1/2, female rats, GeoMean
  half-life: 14.3 h
[5]; female, Sprague Dawley, rat, plasma, iv, 1 mg/kg, T1/2, female rats, individual rat
  half-life: 14.1 h
[5]; female, Sprague Dawley, rat, plasma, iv, 1 mg/kg, Tmax, female rats, GeoMean
  Tmax: 0.12 h
[5]; female, Sprague Dawley, rat, plasma, iv, 1 mg/kg, Vss, female rats, GeoMean
  Vd: 5.73 L/kg
[5]; female, Sprague Dawley, rat, plasma, iv, 1 mg/kg, Vss, female rats, individual rat
  Vd: 4.96 L/kg
[5]; female, Sprague Dawley, rat, plasma, iv, 1 mg/kg, Vz, female rats, GeoMean
  Vd: 6.08 L/kg
[5]; female, Sprague Dawley, rat, plasma, iv, 1 mg/kg, Vz, female rats, individual rat
  Vd: 4.93 L/kg
[5]; male and female rats, single dose 1 mg/kg IV, 10 or 50 mg/kg PO
  Overt toxic effects during conduct of PK study: No overt toxic effects were observed
[5]; male rats, GeoMean (third rat excluded)
  Cmax/D: 305 ng/mL/mg/kg
[5]; [11]
  AUCinf: 64.0 µg·min/mL and 321 µg·min/mL
  AUClast: 46.6 µg·min/mL and 139 µg·min/mL
  C0: 443 ng/mL
  CL: 15.6 mL/min/kg and 3.11 mL/min/kg
  Cmax: 392 ng/mL
  Cmax/D: 237 ng/mL/mg/kg and 392 ng/mL/mg/kg
  T1/2: 2.96 h and 31.4 h
  Vss: 8.14 L/kg
  Vz: 4.00 L/kg and 8.46 L/kg
[5]; [12]
  AUC(0-inf): 2380 ng·h/mL
  AUC(0-t): 1340 ng·h/mL
  clearance: 6.97 mL/min/kg
[5]; male, Sprague Dawley, rat, plasma, iv, 1 mg/kg, C0, male rats, GeoMean (third rat excluded)
  C0: 336 ng/mL
[5]; male, Sprague Dawley, rat, plasma, iv, 1 mg/kg, C0, male rats, individual rat
  C0: 254 ng/mL
[5]; male, Sprague Dawley, rat, plasma, iv, 1 mg/kg, Cmax, male rats, GeoMean (third rat excluded)
  Cmax: 305 ng/mL
[5]; male, Sprague Dawley, rat, plasma, iv, 1 mg/kg, Cmax, male rats, individual rat
  Cmax: 237 ng/mL
[5]; male, Sprague Dawley, rat, plasma, iv, 1 mg/kg, T1/2, male rats, GeoMean (third rat excluded)
  half-life: 9.64 h
[5]; male, Sprague Dawley, rat, plasma, iv, 1 mg/kg, Tmax, male rats, GeoMean (third rat excluded)
  Tmax: 0.0833 h
[5]; male, Sprague Dawley, rat, plasma, iv, 1 mg/kg, Tmax, male rats, individual rat
  Tmax: 0.0833 h
[5]; male, Sprague Dawley, rat, plasma, iv, 1 mg/kg, Vss, male rats, GeoMean (third rat excluded)
  Vd: 5.81 L/kg
[5]; male, Sprague Dawley, rat, plasma, iv, 1 mg/kg, Vss, male rats, individual rat
  Vd: 4.14 L/kg
[5]; male, Sprague Dawley, rat, plasma, iv, 1 mg/kg, Vz, male rats, GeoMean (third rat excluded)
  Vd: 5.82 L/kg
